Measured values taken from ChEMBL document CHEMBL4513216, “Probing the Open Global Health Chemical Diversity Library for Multistage-Active Starting Points for Next-Generation Antimalarials” (ACS Infect Dis, 2020).

Assay: Toxicity liver stage against HepG2, at 10uM
Type: cell-based
Parameters: test concentration 10 uM, cell line HepG2-A16-CD81EGFP
Conditions: human, HepG2-A16-CD81EGFP cells; read-out: INHIBITION
Outline: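 Uninfected HepG2-A16-CD81EGFP cells, 3 × 10^3 per well, 1536-well, plated on prespotted compound at 10 μM final, parasite-free screening media added to match infected plates; puromycin 10 μM positive, DMSO 0.5% negative; run in parallel with 48 h PbLuc assay at 37 °C, 5% CO2; viability by CellTiter-Glo luminescence, normalized to controls.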

Row | Structure (SMILES) | cytotoxicity at 10 µM [%]
1 | CN1CCN(c2ccc(NS(=O)(=O)c3ccc(Cl)s3)cc2C(=O)O)CC1 | -1.08
2 | Cc1ccnc(NC(=O)C2(n3cnnn3)CCCCC2)c1 | -0.0864
3 | O=C(C1CCC1)N1CCC2(CC1)CNCCO2 | -4.29
4 | CN(C)C(=O)N1CCc2ccc(=O)[nH]c2CC1 | 5.39
5 | CC(C)NC(=O)[C@H]1C[C@H]2NCCO[C@@H]2C1 | -134
6 | CCc1ccc(S(=O)(=O)N2CCCC3(CCCN3S(C)(=O)=O)C2)cc1 (stereo unspecified) | -2.98
7 | CCOCc1ncn2c1CN(S(=O)(=O)c1cccs1)CCC2 | 9.52
8 | COCCO[C@@H]1CCN(C(=O)c2occc2C)[C@H]1Cc1cnn(C)c1 | 5.1
9 | Oc1nc(N2CCCC2)nc2nccc(-c3ccccn3)c12 | 1.36
10 | O=C(NCC1CC1)c1nc(COc2ccc3c(c2)OCO3)no1 | 8.89
11 | COCCN1CCN(C(=O)c2ccncc2F)Cc2cccnc21 | 10
12 | COC(=O)Cn1c(=O)cc(C(F)F)c2c(C)nn(CC(F)F)c21 | 6.2
13 | CC(=O)Nc1ncc(S(=O)(=O)Nc2cccc(F)c2)s1 | 2.93
14 | CNC(=O)c1nnc2ccc(N3CCOCC3)cc2n1 | 6.86
15 | Cc1nn(C)c2c(N3CCN(C(=O)NC4CCCCC4)CC3)ncnc12 | 9.09
16 | CN1CCCC1c1nnc2n1CCN(S(=O)(=O)c1ccccc1Cl)CC2 (stereo unspecified) | 4.94
17 | O=C(O)c1ccccc1-c1ccc(CN2CCC(CO)C2)cc1 (stereo unspecified) | -14.6
18 | Cn1c(C(=O)NC(Cc2ccsc2)c2cccnc2)cc(=O)n(C)c1=O (stereo unspecified) | 2.61
19 | c1cc(C2CCCN2CC2CCCCC2)n[nH]1 (stereo unspecified) | -1.83
20 | CNc1nc(C2CCCN(C(=O)C(C)(C)OC)C2)nc2c1CN(C)CC2 (stereo unspecified) | -8.24
21 | O=S(=O)(c1cn[nH]c1)N1CCCC1c1cc[nH]n1 (stereo unspecified) | -23
22 | Fc1ccc(-c2nccnc2C2CCCNC2)cc1 (stereo unspecified) | -23.8
23 | CC(NC(=O)NC1CCN(Cc2ccccc2)CC1)c1nncn1C (stereo unspecified) | -12.5

Row | Structure (SMILES) | cytotoxicity at 10 µM [%]
24 | CCCN(CC(=O)OC)C(=O)c1sc(C)nc1C | -2.42
25 | CC(C)(C)c1ncc(C(=O)NCc2cccc(C(=O)N3CCCC3)c2)s1 | -4.57
26 | CN1CCCN(c2ccc(F)cc2CNC(=O)c2cccnc2)CC1 | -2.52
27 | COc1ccc(Cl)cc1CS(=O)(=O)CC(=O)NC(C)CCC(C)C (stereo unspecified) | 11
28 | COc1ccc(Cl)cc1CS(=O)(=O)Cc1cc(C)on1 | 6.06
29 | CN(Cc1ccc(Cl)s1)C(=O)NCCN1CCCCCC1=O | -0.509
30 | O=C(OCc1ccccc1)C1CCCN1Cc1nc(C2CC2)no1 (stereo unspecified) | -5.43
31 | O=C(C1CC(c2cccc(F)c2)=NO1)N1CCc2ccccc21 (stereo unspecified) | 2.46
32 | Cc1noc(C2CCCN(Cn3cc(Br)cn3)C2)n1 (stereo unspecified) | -3.67
33 | Cc1nc(CN[C@H]2CCCN(C(=O)OC(C)(C)C)C2)cs1 | 0.577
34 | CCN(CC)CCn1cc(NC2CCN(C(C)(C)C)CC2)cn1 | -6.53
35 | Cc1nn(C)c(C)c1CCC(=O)N(C)Cc1ccc(C#N)cc1 | -2.45
36 | CN(C)S(=O)(=O)c1ccc2c(c1)N(Cc1ccccn1)CCC2 | 0.645
37 | Cc1cc(C(=O)NC2CCN(C(=O)Nc3cccnc3)CC2)c(C)o1 | 6.62
38 | CN(c1ncnc2c1cnn2C)C1CCCN(c2cccnn2)C1 (stereo unspecified) | 3.93
39 | CCc1nc(C2CCCN2C(=O)c2ccc(=O)n(CC)n2)no1 (stereo unspecified) | 2.72
40 | COc1ccc(S(=O)(=O)N2CCn3nc(C)nc3C2)cc1C | 9.68
41 | O=C(NCCCn1cncn1)c1ccc(-c2ccccc2)[nH]c1=O | -4.86
42 | CSC1(CNC(=O)NC(C)Cc2cccc(F)c2)CCOCC1 (stereo unspecified) | -15.6
43 | CC1(c2ccc(Br)cc2)CC(=O)N(CCC#N)C1=O (stereo unspecified) | 0.923
44 | CCN(CCNC(=O)C1CCCN(C(C)=O)C1)c1ccccc1C (stereo unspecified) | 4.87
45 | COc1cccc(S(=O)(=O)Cc2noc(CC(C)C)n2)c1 | 12
46 | Cc1cc(C)c(CNC(=O)N(C)Cc2nnc3n2CCC3)c(=O)[nH]1 | -10.5

Row | Structure (SMILES) | cytotoxicity at 10 µM [%]
47 | Cc1csc(CNC(=O)N(C)Cc2nnc3n2CCC3)n1 | -4.75
48 | COc1ccc(C2(CNC(C)c3nnc(C)o3)CCCCC2)cc1 (stereo unspecified) | 4.21
49 | O=C(C1CC1)N1CCCC1C1CCN(Cc2ccccc2)CC1 (stereo unspecified) | -9.37
50 | CN(C)C(=O)CNC(=O)c1ccc(Cl)cc1F | -7.04
51 | CCOc1nnc(CN(C)CC2CCCN2c2cccnn2)s1 (stereo unspecified) | -10.7
52 | Cc1nc(C)n(C2CCCN(C(=O)c3ccc(F)cc3F)C2)n1 (stereo unspecified) | -2.9
53 | Cc1ccc(CNC(=O)C2=NOC3(CCCNC3)C2)cc1 (stereo unspecified) | 1.33
54 | CC1(C)CNC(=O)c2nc(CCN3CCOCC3)[nH]c2C1 | -10.7
55 | O=S1(=O)COCCN1Cc1ccc(Cl)c(Cl)c1 | 8.44
56 | COCc1noc(-c2ccc(N(C)Cc3cn(C)nc3C)nc2)n1 | -9.75
57 | CCCN(Cc1nc(-c2ccoc2)oc1C)CC1CCCO1 (stereo unspecified) | 2.4
58 | CCc1cc(NCCCN(C)C2CCCC2)ncn1 | 1.75
59 | O=C1OCCN1Cc1cccc(F)c1C(F)(F)F | 2.61
60 | O=C(CNC(Cn1cccn1)c1ccccc1)Nc1cnccn1 (stereo unspecified) | 7.34
61 | Cn1ccnc1SCCNC(=O)c1c[nH]nc1C1CCCCC1 | -4.68
62 | Cc1nc(C)n(CCNC2CCN(c3ncnc4c(C)csc34)CC2)n1 | 4.35
63 | CSCCC(=O)N1CCCC(c2nccn2Cc2ccncc2)C1 (stereo unspecified) | 9.33
64 | C[C@@H]1CN(c2cc(N3CCC(O)CC3)ncn2)C[C@@]1(O)C1CC1 | -1.79
65 | CN(C)S(=O)(=O)N1CC[C@]2(O)CCN(Cc3cc(F)cc(F)c3)C[C@@H]2C1 | -0.757
66 | Cc1cc(F)ccc1-c1cc(NCCO)nc2[nH]ccc12 | 21.7
67 | Cc1cc(C(=O)N2CC[C@](C)(O)[C@H](C)C2)c(C)n1C | -1.43
68 | O=C(CCO)N[C@H]1CN(CC2CCC2)C[C@@H]1c1ccccc1 | -0.447
69 | Cc1ccc(OCCN(C)C(=O)CCCN2CCCC2=O)c(C)c1 | -8.38

Row | Structure (SMILES) | cytotoxicity at 10 µM [%]
70 | CNc1cc(C)nc(N2C[C@H](C3CC3)[C@@H](N)C2)n1 | -4.7
71 | Cc1cc(C(=O)N2CCCC2)ccc1NS(C)(=O)=O | 0.535
72 | CCN1CC(C(=O)N2CC(Oc3ccccc3F)C2)CC1=O (stereo unspecified) | -2.49
73 | O=C(NCCc1cccnc1)Nc1cc(C(F)(F)F)c[nH]c1=O | -12.2
74 | O=C(c1ccc(OCC2CC2)nc1)N1CCCC(n2cccn2)C1 (stereo unspecified) | -12.4
75 | CCCc1noc(C(C)N2CCN(Cc3nc(C)c(C)o3)CC2)n1 (stereo unspecified) | -10.6
76 | c1ncc2c(n1)CN(Cc1nc(-c3ccc4c(c3)OCO4)no1)CC2 | -10.4
77 | Cc1cc(C)n(-c2ccc(CNCc3cccc(C#N)c3)cn2)n1 | -10.2
78 | COC(=O)c1cc(C(=O)N2CCC(OC)CC2)n(-c2ccccc2)n1 | -15.1
79 | Cc1ccc(-c2nc(CNCC3CN(C)CCO3)co2)cc1 (stereo unspecified) | -14.4
80 | O=C(CCCc1ccccc1)N1CCCC(n2cncn2)C1 (stereo unspecified) | -18.3
81 | Cc1cccc(-c2nc(CN3CCc4cncnc4C3)no2)c1 | -10.4
82 | O=C(c1ccn(-c2cccc(Cl)c2)n1)N1CCN(CCO)CC1 | -17.1
83 | Cc1ncsc1C(=O)NC1CCN(Cc2ccc(C(N)=O)cc2)CC1 | -15
84 | O=C(c1cc2cc(F)ccc2[nH]1)N1CCCCC1Cn1cccn1 (stereo unspecified) | -8.91
85 | CC(c1ccc(F)cc1F)N1CCN(Cc2nccn2C)CC1 (stereo unspecified) | -11.7
86 | CCc1nc(CN(C)C2CCN(CCc3ccncc3)C2)no1 (stereo unspecified) | -20.2
87 | CCc1[nH]ncc1C(=O)N1CCCC(n2cc(C)cn2)C1 (stereo unspecified) | -11.4
88 | Cc1ncc(CNC(=O)N(CCCO)C2CCc3ccccc32)s1 (stereo unspecified) | -12.9
89 | c1ccc2oc(CCCN3CCc4cncnc4C3)nc2c1 | -14.6
90 | CCNC(=O)NCCCn1nc2ccccn2c1=O | -18.2
91 | CC(O)CN1CCC(CNCc2cccc(C(F)(F)F)c2)CC1 (stereo unspecified) | -15.2
92 | c1cnnc(N2CCCC(NCc3cccc4c3OCCO4)C2)c1 (stereo unspecified) | -7.99

Row | Structure (SMILES) | cytotoxicity at 10 µM [%]
93 | O=C(Cc1c[nH]c2ccccc12)N1CCC(Nc2cccnc2)CC1 | -26.6
94 | Cc1cc(NC(=O)NCC2CCOC2)no1 (stereo unspecified) | 4.43
95 | COc1cccc(C(=O)N2CCCC(c3cc(C)[nH]n3)C2)c1OC (stereo unspecified) | -7.4
96 | Cc1cc(C(=O)N[C@H](C)c2onc(C)c2C(=O)O)c(C)o1 | 3.82
97 | Cn1nc(COCC2CC2)c2c1CCN(Cc1ccco1)C2 | -1.77
98 | c1csc(CN2CC(c3nc(-c4cnccn4)no3)C2)c1 | -8.28
99 | CN1C(=O)CCC12CCCN(C(=O)c1ccncc1F)C2 (stereo unspecified) | 11
100 | CCOC(=O)[C@]12CCCN(Cc3nccs3)C[C@H]1CN(CC(C)C)C2 | -2.85
101 | CN1CC(=O)N(c2ccsc2)CC12CCN(Cc1cnn(C)c1)C2 (stereo unspecified) | 0.0218
102 | Cc1ccc(CN2CCC3(CCC3NS(=O)(=O)c3ccccc3)CC2)o1 (stereo unspecified) | -2.97
103 | CS(=O)(=O)NCc1cn2c(n1)CN(Cc1cccnc1)CC2 | -103
104 | CN1CCN(c2ccc3ccc(C(=O)N4CCCCO4)cn23)CC1 | -7.3
105 | CC(C)OCCCN(Cc1ccncc1)Cc1cccc(F)c1F | -15.3
106 | Cc1ccc(CN2CCc3onc(C(=O)Nc4cccnc4)c3C2)o1 | 5.15
107 | Cc1cc(CN2C[C@@H]3CCCO[C@@H]3[C@H](NS(C)(=O)=O)C2)no1 | 11.5
108 | Cc1nc(CN2CCO[C@H]3[C@@H](Oc4ccccn4)CC[C@@H]32)cs1 | 2.4
109 | CCS(=O)(=O)N1C[C@@H]2CN(Cc3cnn(C)c3)CCO[C@@H]2C1 | -0.646
110 | Cc1ccc(C(=O)N2C[C@H]3CC[C@@H](C2)N(Cc2ccccc2)C3)cn1 | -140
111 | COc1ccc(-n2cc3[nH]c(=O)n(C(C)C)n3c2=O)cc1 | 2.03
